Sampled rows, rich in hits. Any-hit rate of the full collection: about 2%.
PLC-gamma1 inh – PLC-gamma1 enzyme inhibitors, primary screen, biochemical, fluorescence, purified enzyme; 1-phosphatidylinositol 4,5-bisphosphate phosphodiesterase gamma-1 (Homo sapiens), P19174; fluorogenic substrate; inhibition, % at 12.2 µM; actives 0.84% (n = 370,000); AID 720700, 2013; in the data active = inhibition above about 9.5%
PvdQ inh – P. aeruginosa PvdQ acylase inhibitors, primary screen, biochemical, fluorescence, plate reader and imaging, single point. PvdQ acylase [Pseudomonas aeruginosa LESB58]. purified PvdQ acylase. inhibition, % at 10 µM. actives 0.063% (n = 340,000). AID 488965, 2010; in the data active = inhibition above about 30%, passing the limit was not always enough;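 also: 0% = vehicle neutral wells and 100% = reference inhibitor wells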
VIM-2 inh – VIM-2 metallo-beta-lactamase inhibitors, primary screen, biochemical, epi-absorbance readout, Pseudomonas aeruginosa enzyme. purified VIM-2, nitrocefin hydrolysis, epi-absorbance fluorescence. inhibition, % at 5.6 µM. actives 0.89% (n = 290,000);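 active = inhibition above the mean of all tested compounds plus 3 SD, cutoff set per screening run, cut at about 7.5% in these data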;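 also: red hydrolysis product quenches plate fluorescence so inhibitors raise well fluorescence; 0% = enzyme with DMSO and 100% = DMSO without enzyme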
PLC-beta3 inh – human PLC-beta3 inhibitors, primary screen, biochemical, fluorescence; 1-phosphatidylinositol 4,5-bisphosphate phosphodiesterase beta-3 (Homo sapiens), Q01970; Purified PLC-beta3, fluorogenic substrate; inhibition, % at 12.2 µM; actives 0.18% (n = 370,000); AID 720704, 2013; in the data active = inhibition above about 11%;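 also: 0% = median of compound wells on plate and 100% = full blocker control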
IMP-1 inh-1 – IMP-1 metallo-beta-lactamase inhibitors, primary screen, biochemical, epi-absorbance readout, Pseudomonas aeruginosa enzyme; metallo-beta-lactamase IMP-1 (Pseudomonas aeruginosa); purified IMP-1, nitrocefin hydrolysis, epi-absorbance fluorescence; inhibition, % at 5.6 µM; actives 0.45% (n = 290,000); AID 1556, 2009;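 active = inhibition above the mean plus 3 SD of all compounds in the same screening run, cut at about 4.5% in these data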;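 also: 0% = IMP-1 with DMSO and 100% = DMSO wells lacking enzyme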
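system = purified recombinant IMP-1 beta-lactamase | amount = 0.2 nM IMP-1, as dispensed | medium = HEPES buffer pH 7.1 with ZnSO4 and Brij 35 | times = 25 °C, 15 min preincubation, 25 min reaction | detection = plate fluorescence quenching by hydrolysis product, ex 480/em 530 nm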
IMP-1 inh-2 – IMP-1 metallo-beta-lactamase inhibitors, confirmation, selectivity assay for selective VIM-2 inhibitor project, biochemical, epi-absorbance readout, triplicate; AID 1856, 2009; purified IMP-1, nitrocefin hydrolysis, epi-absorbance fluorescence; inhibition, % at 5.6 µM; shares compounds with VIM-2 inh; 1,300 tested, under 10 active; call rule not given here;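 also: 0% = enzyme with vehicle and 100% = vehicle without enzyme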
VIM-2 FRET inh – VIM-2 inhibitors in FRET format, confirmation, artefact control for selective VIM-2 inhibitor project, biochemical, epi-absorbance artifact exclusion. shares compounds with VIM-2 inh. purified VIM-2, CCF2 FRET substrate hydrolysis. inhibition, % at 5.6 µM. actives 23% (n = 1,300);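 active = inhibition above the mean of all tested compounds plus 3 SD, cut at about 19% in these data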;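 also: 0% = VIM-2 plus DMSO and 100% = no enzyme wells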
TEM-1 inh – TEM-1 serine beta-lactamase inhibitors, counter-screen for VIM-2 inhibitor project, biochemical, epi-absorbance, HTS; inhibition, % at 5.6 µM; AID 1866, 2009; shares compounds with VIM-2 inh; Purified TEM-1, nitrocefin hydrolysis, epi-absorbance fluorescence; actives 3% (n = 1,300);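 active = inhibition above that campaign's mean inhibition plus 3 SD, cut at about 0.46% in these data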;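 also: 0% = TEM-1 with DMSO and 100% = TEM-1 with 100 µM potassium clavulanate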
VIM-2 confirm 2 – VIM-2 metallo-beta-lactamase inhibitors, confirmation, biochemical, epi-absorbance, hits shared with IMP-1 screen; shares compounds with VIM-2 inh; purified VIM-2, nitrocefin hydrolysis; inhibition, % at 5.6 µM; actives 96% (n = 1,300); AID 2187, 2009;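 active = inhibition of the VIM-2 beta-lactamase enzyme above about 11% from the earlier first-round screen, limit read from the data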;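 also: 0% = VIM-2 with DMSO and 100% = buffer wells without enzyme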
The depositor's hits bear a star; i = inactive; · = no result shown.

SMILES	PLC-gamma1 inh	PvdQ inh	VIM-2 inh	PLC-beta3 inh	IMP-1 inh-1	IMP-1 inh-2	VIM-2 FRET inh	TEM-1 inh	VIM-2 confirm 2
COC(=O)CSc1nc(N)c(C#N)c(-c2ccc(O)cc2)c1C#N	-18	-4	18*	-26	-1	-3	0	-7	36*
CCOCCc1nnc(NC(=O)CCS(=O)(=O)c2ccccc2)s1	1	-11	12*	-2	-1	-2	17	-3	14*
c1ccc(Cn2c3ccccc3c3nnc(SCCN4CCCCC4)nc32)cc1	-6	·	27*	-10	-2	-4	1	-9	42*
COc1ccc(OC)c(C2=C[N+](=O)C(C)(C)C(C)(C)N2[O-])c1	1	15	-5	4	-3	·	·	·	·
CCOC(=O)C(C)Sc1nc(-c2ccccn2)ncc1OC (stereo unspecified)	-4	-17	35*	2	-4	-3	-20	-6	43*
CCOC(=O)[C@@]12CCCC3=C1N(CCC3)C(=O)[C@H]2CC(=O)N1CCCC1	0	·	·	2	·	·	·	·	·
O=c1[nH]c(CN2CCN(c3ccc(F)cc3)CC2)nc2ccccc12	-2	-8	55*	-1	-4	-4	-2	-7	-1
Cc1cc(NCCCOC(C)C)n2c(nc3ccccc32)c1C#N	-162	-31	30*	-203	0	-3	-15	-6	37*
CCN(CCN(C)C)C(=O)c1ccc2c(c1NCCO)C(=O)c1ccccc1C2=O	3	-8	14*	-2	-1	-3	2	-9	23*
CC(=O)c1cc(-c2ccccc2)c(=O)n2c1CCC2	0	·	·	-2	·	·	·	·	·
c1cn(CCCNc2ncnc3sc4c(c23)CCC4)cn1	-3	0	28*	0	-2	-3	-10	-8	56*
O=C(O)C=C1C2CC3CC(C2)CC1C3	2	-9	-3	1	-6	·	·	·	·
Cc1cc(=O)oc2c3c(cc(OCC(=O)N[C@@H](Cc4ccccc4)C(=O)O)c12)OC(C)(C)CC3	i	-2	22*	i	-1	-3	40*	-5	25*
COC(=O)[C@]12C[C@H](CC(=O)NCC3CCCCC3)C(=O)N(Cc3ccc(Cl)cc3Cl)C1=C[C@H](C(C)C)O[C@@H]2C1CC1	3	·	·	2	·	·	·	·	·
Cc1coc2c(C)c3oc(=O)c(CCC(=O)NCCCn4ccnc4)c(C)c3cc12	-262	0	31*	-333	4	-2	-6	-12	36*
CC1CCCCC1n1c(-c2cccnc2)n[nH]c1=S (stereo unspecified)	1	12	19*	4	-2	-3	49*	-7	32*
CCOC(=O)c1c(C)oc2ccc(OS(C)(=O)=O)cc12	8	-9	-2	4	-4	·	·	·	·
CC1CCN(CC(=O)n2c3c(c4ccccc42)CCCC3)CC1	-8	11	18*	-5	0	-3	9	-6	6
Cc1cc(NCCCN(C)C)n2c(nc3ccccc32)c1C#N	i	-34	57*	i	-4	-6	-5	-11	65*
CSC[C@H]1CN(c2ccc(Br)cc2)C(=O)[C@@H]1CC(=O)Nc1ccccc1	3	·	·	5	·	·	·	·	·
COc1ccc(-n2c(COc3ccccc3)nnc2SCC(=O)Nc2ccccc2-c2ccccc2)cc1	5	·	·	5	·	·	·	·	·
CN1CCN(c2ccc(NC(=O)c3cc4ccccc4o3)cc2)CC1	0	-3	40*	-7	-3	-2	-2	-3	55*
Cc1cc(=O)oc2c3c(cc(OCC(=O)NC(C)C)c12)OC(C)(C)CC3	i	11	-1	i	-3	·	·	·	·
S=C(Nc1ccc(Cl)c(Cl)c1)Nc1nnc(-c2ccncc2)s1	-13	·	·	-17	·	·	·	·	·
Cn1cc(C=O)c2cc(F)ccc21	5	-15	1	-1	1	·	·	·	·
SMILES	PLC-gamma1 inh	PvdQ inh	VIM-2 inh	PLC-beta3 inh	IMP-1 inh-1	IMP-1 inh-2	VIM-2 FRET inh	TEM-1 inh	VIM-2 confirm 2
Cn1nc(-c2ccc(NCCO)c([N+](=O)[O-])c2)c2ccccc2c1=O	3	9	16*	-5	-3	-4	3	-8	45*
CCCCNC(=O)C[C@H]1C[C@@]2(C(=O)OC)C(=C[C@H](COCc3ccccc3)O[C@@H]2C)N(Cc2ccccc2)C1=O	3	·	·	3	·	·	·	·	·
CC(Oc1cc2oc(=O)c3c(c2cc1Cl)CCC3)C(=O)NCCN1CCOCC1 (stereo unspecified)	1	-8	13*	-13	-4	-3	-5	-3	23*
CC(C)(C)N(Cc1cn(CC2CCCCC2)nn1)S(=O)(=O)c1ccccc1Br	1	·	·	3	·	·	·	·	·
COCC(=O)Nc1sc2c(c1C(=O)OC)CCCC2	-3	5	0	-6	0	·	·	·	·
CSc1ccccc1C(=O)C1CCCN(C(=O)CCN2CCCO2)C1 (stereo unspecified)	0	-11	-1	-2	-1	·	·	·	·
COc1ccc(CCNC(=O)c2cc3c(=O)n4ccccc4nc3n(CCCN3CCOCC3)c2=N)cc1OC	-25	-5	15*	-45	0	-3	-9	-4	21*
Cc1nc2sc(C)c(C)c2c(=O)[nH]1	1	-7	0	0	-1	·	·	·	·
CN1CCN(c2nc(-c3ccccc3O)nc3ccccc23)CC1	0	1	14*	-4	-2	-2	0	-7	18*
O=c1cc(-c2ccncc2)oc2c1ccc1ccccc12	-175	-3	17*	-246	-4	-3	-1	-4	23*
O=[N+]([O-])c1cc(CN2CCCC2)c2cccnc2c1O	·	8	38*	·	-5	-3	3	-6	44*
CCC[C@H]1[C@@H](NCc2cccs2)CC[C@@]23CCCN2C(=O)CCC[C@@H]13	3	·	·	2	·	·	·	·	·

Screens (PubChem BioAssay)
